Published values pooled from the literature.
CYP2B6: Cytochrome P450 2B6 (CYP2B6, Homo sapiens, UniProt P20813)
UGT1A6: UDP-glucuronosyltransferase 1A6 (UGT1A6, Homo sapiens, UniProt P19224)

Cc1ccc(C=NNc2nc(-c3ccc(F)cc3)cs2)c(Br)c1  haemolysis (haemolysis; human; 100 µM, 30 min, pH 7.4): 31.6%
Cc1ccn2c(C(=O)N3CCN(Cc4cn(-c5ccc(C(F)(F)F)cc5)nn4)CC3)c(C)nc2c1  CC50 (HeLa; cell growth or viability, resazurin): > 100 µM
Fc1ccc(-c2csc(NN=Cc3cccc(C(F)(F)F)c3)n2)cc1  haemolysis (haemolysis; human; 50 µM, 30 min, pH 7.4): 30.7%
CCOP(=O)(OCC)[C@@H]1C[C@H](n2cc(Cn3ccc(=O)[nH]c3=O)nn2)ON1C (racemic)  CC50 (HeLa; cell growth or viability; 72 h): > 250 µM
Cc1ccc(C(=O)N2CCOC[C@H]2Cc2cccc(-n3nccn3)c2)c(-n2nccn2)c1  inhibition (CYP2B6; enzyme activity, inhibitor; human, liver microsomes; 100 µM): 44%
C[C@@H]1[C@H](O)[C@@H](C)/C=C/C=C/C=C/C=C/C=C/C=C/C=C/[C@H](O[C@@H]2O[C@H](C)[C@@H](O)[C@H](N)[C@@H]2O)C[C@@H]2O[C@](O)(C[C@@H](O)C[C@@H](O)[C@H](O)CC[C@@H](O)C[C@@H](O)CC(=O)O[C@H]1C)C[C@H](O)[C@H]2C(=O)O  haemolysis (haemolysis; human; 0.5 µg/mL, 1 h): 3.73%
CCc1cc(/C(C)=N/OCc2ccc(C3CCCCC3)c(C(F)(F)F)c2)ccc1CN1CC(C(=O)O)C1  inhibition (CYP2B6; enzyme activity, inhibitor; human, liver microsomes; 100 µM, 20 min): 21%
CCc1ccc(-n2cc(CN3CCN(C(=O)c4c(C)nc5ccc(Cl)cn45)CC3)nn2)cc1  CC50 (HeLa; cell growth or viability, resazurin): 58.1 µM
CC(=O)c1cc(C(=O)N[C@@H](C)Cn2ccc(-c3ccc(C#N)c(Cl)c3)n2)[nH]n1  IC50 (UGT1A6; enzyme activity, inhibitor; human, liver microsomes): > 50 µM
COc1cccc(-n2cc(CN3CCN(C(=O)c4c(C)nc5cc(C)ccn45)CC3)nn2)c1  CC50 (HeLa; cell growth or viability, resazurin): > 100 µM
Fc1ccc(-c2csc(NN=Cc3ccc(C(F)(F)F)cc3)n2)cc1  haemolysis (haemolysis; human; 50 µM, 30 min, pH 7.4): 25.7%
CCOP(=O)(OCC)[C@@H]1C[C@@H](n2cc(Cn3cc(C)c(=O)[nH]c3=O)nn2)ON1C (racemic)  CC50 (HeLa; cell growth or viability; 72 h): > 250 µM
OC(Cn1cncn1)(Cn1cncn1)c1ccc(F)cc1F  haemolysis (haemolysis; human; 8 µg/mL, 1 h): 4.52%
Cc1nc2ccc(Cl)cn2c1C(=O)N1CCN(Cc2cn(-c3ccc(C(F)(F)F)cc3)nn2)CC1  CC50 (HeLa; cell growth or viability, resazurin): > 100 µM
C[C@H](O)c1cc(C(=O)N[C@@H](C)Cn2ccc(-c3ccc(C#N)c(Cl)c3)n2)n[nH]1  IC50 (UGT1A6; enzyme activity, inhibitor; human, liver microsomes): > 100 µM
CCOP(=O)(OCC)[C@@H]1C[C@@H](n2cc(-c3ccccc3)nn2)ON1C (racemic)  CC50 (HeLa; cell growth or viability; 72 h): > 250 µM
CCCc1cn(CCN2CCN(C(=O)c3c(C)nc4cc(C)ccn34)CC2)nn1  CC50 (HeLa; cell growth or viability, resazurin): > 100 µM
CCCCCCCCCCCCCCCCOP(=O)([O-])OCC[N+](C)(C)C  IC50 (HeLa; cell growth or viability, XTT; 72 h): 6.5 µM
Fc1ccc(-c2csc(NN=Cc3ccccc3C(F)(F)F)n2)cc1  haemolysis (haemolysis; human; 10 µM, 30 min, pH 7.4): 4.43%
CCN(CC)CCCC(C)Nc1ccnc2cc(Cl)ccc12 (centres unmarked)  haemolysis (haemolysis; human; 10 mM, 45 min): 15.4%
Fc1ccc(-c2csc(NN=Cc3cccs3)n2)cc1  haemolysis (haemolysis; human; 100 µM, 30 min, pH 7.4): 61.4%
CCOP(=O)(OCC)[C@@H]1C[C@H](n2cc(Cn3ccc(NC(C)=O)nc3=O)nn2)ON1C (racemic)  CC50 (HeLa; cell growth or viability; 72 h): > 250 µM
CCOc1ccccc1C=NNc1nc(-c2ccc(F)cc2)cs1  haemolysis (haemolysis; human; 10 µM, 30 min, pH 7.4): 0%
CCCc1cn(CCN2CCN(C(=O)c3c(C)nc4ccc(Cl)cn34)CC2)nn1  CC50 (HeLa; cell growth or viability, resazurin): > 100 µM
CCOP(=O)(OCC)[C@@H]1C[C@H](n2cc(Cn3cnc4c(N)ncnc43)nn2)ON1C (relative stereo)  CC50 (HEL; cell growth or viability; 72 h): > 100 µM
CCc1ccc(-n2cc(CN3CCN(C(=O)c4c(C)nc5cc(C)ccn45)CC3)nn2)cc1  CC50 (HeLa; cell growth or viability, resazurin): > 100 µM
CC(=NNc1nc(-c2ccc(F)cc2)cs1)c1cccc(Br)c1  haemolysis (haemolysis; human; 10 µM, 30 min, pH 7.4): 0%
COc1cccc(-n2cc(CN3CCN(C(=O)c4c(C)nc5ccc(Cl)cn45)CC3)nn2)c1  CC50 (HeLa; cell growth or viability, resazurin): > 100 µM
Oc1ccc(Cl)cc1C=NNc1nc(-c2ccc(F)cc2)cs1  haemolysis (haemolysis; human; 50 µM, 30 min, pH 7.4): 21.2%
